The record followed here is PubChem BioAssay AID488805 (Broad Institute, 2010).

A short description of assay [1]: compounds inducing hypoxia-responsive transcription – cell-based, U2OS HRE-luc, luminescence, dry powder, set 2, dose response (AID 488805). The settings on record: U2OS HRE-luciferase reporter, HIF pathway activation, luminescence, active compounds read high. The gist of the method: (§1)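 material = U2OS cells with HRE-luciferase reporter | quantity = 6,000 cells per well | times = compound exposure 24 h at 37 °C, 21% O2 | detection = luciferase luminescence measured with Steady-Glo reagent | dosing = compound dose series of 8 points, 3-fold steps | buffer or medium = phenol red-free DMEM with 10% fetal bovine serum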

Assay [2] concerns U2OS HRE-luciferase reporter, HIF pathway activation, luminescence. The assay is described as above. The gist of the method:
as §1

The source made the active and inactive calls.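 How the source made its calls: active means luminescence gain over solvent baseline above 10% of the positive control response, limit may shift with hit yield; inactive means the rest, including opposite-direction effects.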

Turning to `Cn1c(NC(=O)c2cc(-c3ccccc3)on2)nc2ccccc21`, the max activation in assay [1] (at 0.056 µM) is 1.19% (inactive).

For the compound `O=C(NC1Cc2ccccc2C1)c1cc(-c2ccccc2)on1`, the max activation in assay [1] (at 4.6 µM) is 2.61% (inactive).

The AC50 is the concentration at which the activity in the assay is half-maximal. For the compound `c1ccc(CNc2nc(-c3ccccn3)nnc2-c2ccccc2)cc1`, the concentration at half-maximal activity (AC50) in assay [2] is 7.03 µM.

As to `CN1CCN(C(=O)c2cc(-c3ccccc3)on2)CC1`, the max activation in assay [1] (at 38 µM) was -5.2% (inactive).

On to `O=C(Nc1ncc(-c2ccccc2)o1)c1cc(-c2ccccc2)on1`, for which, in assay [1] (at 0.5 µM), the max activation was -7.77% (inactive).

On to `c1ccc(-c2nnc(-c3ccccn3)nc2NCCN2CCOCC2)cc1`, for which, in assay [2], the AC50 is 18.1 µM.

As to `O=C(c1cc(-c2ccccc2)on1)N1CCC(N2CCCC2)CC1`, the max activation in assay [1] (at 38 µM) was 3.88% (inactive).

Regarding `O=C(Nc1ncc2ccccc2n1)c1cc(-c2ccccc2)on1`, in assay [1] (at 0.056 µM), the max activation was 0.964% (inactive).

Turning to `O=C(NC1CCc2ccccc2C1)c1cc(-c2ccccc2)on1` (stereo unspecified), the max activation in assay [1] (at 0.056 µM) was -4.31% (inactive).

As to `Cc1cccc(CNC(=O)c2cc(-c3ccccc3)on2)c1`, the max activation in assay [1] (at 0.5 µM) is -4.69% (inactive).

Consider `CC(C)(C)CCNc1nc(-c2ccccn2)nnc1-c1ccccc1`, for which, in assay [2], the AC50 was 2.59 µM.

In the case of `O=C(Nc1nc2ccccc2s1)c1cc(-c2ccccc2)on1`, in assay [1] (at 4.6 µM), the max activation was -2.04% (inactive).

For `O=C(Nc1nnc(-c2ccccc2)s1)c1cc(-c2ccccc2)on1`, the max activation in assay [1] (at 0.056 µM) is -3.85% (inactive).

In the case of `O=C(NCCCN1CCOCC1)c1cc(-c2ccccc2)on1`, in assay [2], the AC50 is 9.51 µM.

With `O=C(Nc1cnc2ccccc2c1)c1cc(-c2ccccc2)on1`, in assay [1] (at 38 µM), the max activation was 2.22% (inactive).

For `O=C(NCCCCO)c1cc(-c2ccccc2)on1`, in assay [2], the AC50 is 10.5 µM.

Consider `c1ccc(-c2nnc(-c3ccccn3)nc2N2CCN(c3ccncc3)CC2)cc1`, for which the half-maximal activity concentration (AC50) in assay [2] was 8.32 µM.

Consider `Cc1cccc(CNc2nc(-c3ccccn3)nnc2-c2ccccc2)c1`, for which the concentration at half-maximal activity (AC50) in assay [2] was 3.29 µM.

For the compound `O=C(Nc1ccc2ccccc2n1)c1cc(-c2ccccc2)on1`, the max activation in assay [1] (at 0.5 µM) is -5.52% (inactive).

As to `C=CCNc1nc(-c2ccccn2)nnc1-c1ccccc1`, the AC50 in assay [2] was 8.3 µM.

As to `CN1CCN(c2nc(-c3ccccn3)nnc2-c2ccccc2)CC1`, the half-maximal activity concentration (AC50) in assay [2] is 14.5 µM.

For the compound `OCC1CCN(c2nc(-c3ccccn3)nnc2-c2ccccc2)CC1`, the AC50 in assay [2] is 18.7 µM.

Take `Cc1ccc(CNc2nc(-c3ccccn3)nnc2-c2ccccc2)cc1`: the AC50 in assay [2] is 3.29 µM.

With `CN(C)c1nc(-c2ccccn2)nnc1-c1ccccc1`, the AC50 in assay [2] was 11.7 µM.

For the compound `Cc1cccc(Nc2nc(-c3ccccn3)nnc2-c2ccccc2)n1`, the AC50 in assay [2] was 25.6 µM.

As for `O=C(c1cc(-c2ccccc2)on1)N1CCC(CO)CC1`, the max activation in assay [1] (at 0.056 µM) was -6.22% (inactive).

For the compound `OCCCNc1nc(-c2ccccn2)nnc1-c1ccccc1`, the AC50 in assay [2] is 21.3 µM.

`O=C(c1cc(-c2ccccc2)on1)N1CCC(N2CCOCC2)CC1`: the max activation in assay [1] (at 4.6 µM) is 1.93% (inactive).

As to `c1ccc(-c2nnc(-c3ccccn3)nc2NCCCN2CCOCC2)cc1`, the AC50 in assay [2] is 11 µM.

As for `c1ccc(-c2nnc(Nc3nc(-c4ccccn4)nnc3-c3ccccc3)s2)cc1`, the AC50 in assay [2] was 6.81 µM.

As for `Cn1c(-c2ccccc2)cnc1NC(=O)c1cc(-c2ccccc2)on1`, the max activation in assay [1] (at 38 µM) is 2.14% (inactive).

In the case of `Cc1ccccc1CNC(=O)c1cc(-c2ccccc2)on1`, the max activation in assay [1] (at 0.5 µM) is 2.16% (inactive).

In the case of `Cc1ccccc1CNc1nc(-c2ccccn2)nnc1-c1ccccc1`, the AC50 in assay [2] is 6.05 µM.

With `O=C(NCC1CCCCC1)c1cc(-c2ccccc2)on1`, the max activation in assay [1] (at 0.16 µM) was 1.14% (inactive).

For `O=C(Nc1cn2ccccc2n1)c1cc(-c2ccccc2)on1`, the max activation in assay [1] (at 0.5 µM) was -5.84% (inactive).

In the case of `c1ccc(-c2nnc(-c3ccccn3)nc2NCC2CCCCC2)cc1`, in assay [2], the AC50 was 3.12 µM.

As to `c1ccc(-c2nnc(-c3ccccn3)nc2N2CCC(N3CCOCC3)CC2)cc1`, the AC50 in assay [2] is 8.79 µM.

`c1ccc(-c2csc(Nc3nc(-c4ccccn4)nnc3-c3ccccc3)n2)cc1`: the AC50 in assay [2] is 2.84 µM.

For the compound `O=C(NCC1CC1)c1cc(-c2ccccc2)on1`, in assay [1] (at 13.5 µM), the max activation was 7.82% (inactive).

On to `CC(C)(C)CCNC(=O)c1cc(-c2ccccc2)on1`, for which the max activation in assay [1] (at 4.6 µM) is 1.55% (inactive).

On to `c1ccc(-c2nnc(-c3ccccn3)nc2Nc2cnc3ccccc3n2)cc1`, for which the AC50 in assay [2] is 6.4 µM.

On to `c1ccc(-c2nnc(-c3ccccn3)nc2Nc2nc3ccccc3s2)cc1`, for which the AC50 in assay [2] was 8.19 µM.

Regarding `O=C(NCCN1CCCCC1)c1cc(-c2ccccc2)on1`, the max activation in assay [1] (at 0.056 µM) was -1.17% (inactive).

On to `Cc1ccc(Nc2nc(-c3ccccn3)nnc2-c2ccccc2)cn1`, for which the AC50 in assay [2] is 27.9 µM.

Take `O=C(c1cc(-c2ccccc2)on1)N1CCc2cccnc21`: the max activation in assay [1] (at 38 µM) is 2.94% (inactive).

Take `O=C(c1cc(-c2ccccc2)on1)N1CCN(c2ccncc2)CC1`: the max activation in assay [1] (at 4.6 µM) was 6.21% (inactive).

For the compound `c1ccc(-c2nnc(-c3ccccn3)nc2NCC2CC2)cc1`, the AC50 in assay [2] was 12.3 µM.

Consider `O=C(NCc1ccccc1)c1cc(-c2ccccc2)on1`, for which the max activation in assay [1] (at 0.056 µM) is 1.94% (inactive).

As to `Cc1ccc(CNC(=O)c2cc(-c3ccccc3)on2)cc1`, in assay [1] (at 0.056 µM), the max activation was -4.17% (inactive).

Regarding `Cc1cccc(NC(=O)c2cc(-c3ccccc3)on2)n1`, the max activation in assay [1] (at 38 µM) is -6.71% (inactive).

In the case of `O=C(NCCCO)c1cc(-c2ccccc2)on1`, the max activation in assay [1] (at 13.5 µM) was 8.74% (inactive).

Regarding `Cc1ccc(NC(=O)c2cc(-c3ccccc3)on2)cn1`, the max activation in assay [1] (at 38 µM) is 4.68% (inactive).

For `O=C(Nc1nc(-c2ccccc2)cs1)c1cc(-c2ccccc2)on1`, the max activation in assay [1] (at 4.6 µM) is 6.53% (inactive).

Turning to `O=C(NCCCn1ccnc1)c1cc(-c2ccccc2)on1`, in assay [2], the AC50 was 8.16 µM.

Regarding `Cn1c(-c2ccccc2)cnc1Nc1nc(-c2ccccn2)nnc1-c1ccccc1`, the max activation in assay [1] (at 0.5 µM) was -0.998% (inactive).

Take `CN(C)CCNC(=O)c1cc(-c2ccccc2)on1`: the max activation in assay [1] (at 0.5 µM) was -2.73% (inactive).
